Reference: ChEMBL document CHEMBL1122764, “Synthesis and antidepressant activity of 4-aryltetrahydrothieno[2,3-c]pyridine derivatives” (J Med Chem, 1984)

How the values were obtained:
[1] = species: Mus musculus; assay: Anti-tetrabenazine (TBZ) activity, ability to prevent TBZ-induced ptosis in mice; assay type: functional
Outline: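 Mice; compound given by an unstated route some hours before tetrabenazine (the time is truncated). Five animals per dose, with at least three to five doses. Ptosis scored 75-120 min after tetrabenazine injection on the Rubin scale (eyes closed = 100).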

[2] = species: Rattus norvegicus; assay: cells; assay type: functional, organism-based, Synaptosomes; settings: Brain, 3 h
[3] = species: Rattus norvegicus; assay: In vitro inhibition of norepinephrine uptake in rat brain synaptosomes using [3H]NE; assay type: functional, organism-based

SMILES | ED50 [1] [mg/kg] | IC50 [2] [µM] | IC50 [3] [µM]
Cc1cc2c(s1)CN(C)CC2(C)c1ccc(Br)cc1 (configuration not stated) | 40 | 3.1 | 3.4
Oc1cccc(C2CNCc3sc(Cl)cc32)c1 (configuration not stated) | > 40 | > 10 | 3.2
CN1Cc2sc(N)cc2C(c2ccc(Cl)cc2)C1 (configuration not stated) | > 40 | 0.21 | 0.18
COCc1cc2c(s1)CN(C)CC2c1ccc(Br)cc1 (configuration not stated) | 1.7 | 0.2 | 0.37
CN1Cc2sc([N+](=O)[O-])cc2C(c2ccc(Cl)cc2)C1 (configuration not stated) | > 40 | 3.35 | 0.8
CN1Cc2sc(Br)cc2C(c2ccc(Br)cc2)C1 (configuration not stated) | 0.8 | 4.1 | 1.6
CN1Cc2sc(N)cc2C(c2ccc(Br)cc2)C1 (configuration not stated) | 7.4 | 0.09 | 0.13
CN1Cc2sc(Cl)cc2C(c2ccc(Br)cc2)C1.Cl (configuration not stated) | 6.5 | 3.5 | 1
CN1Cc2sc([N+](=O)[O-])cc2C(c2ccc(Br)cc2)C1.Cl (configuration not stated) | 3.6 | 2.45 | 0.45
COc1ccc(C2CN(C)Cc3sccc32)cc1OC.Cl (configuration not stated) | > 40 | 0.3 | > 10
Cc1sc2c(c1Br)C(c1ccc(Br)cc1)CN(C)C2.Cl (configuration not stated) | > 40 | > 10 | 7.8
CN1Cc2sccc2C(c2ccc(Cl)cc2Cl)C1.Cl (configuration not stated) | > 40 | 3 | > 10
Cc1cc2c(s1)CN(C)CC2c1cccc(C(F)(F)F)c1.Cl (configuration not stated) | > 40 | > 10 | 3.4
COc1ccc(C2CN(C)Cc3sc(C)cc32)cc1.Cl (configuration not stated) | 7.1 | 0.5 | 0.4
Cl.c1ccc(C2CNCc3sccc32)cc1 (configuration not stated) | > 40 | > 10 | 3
CN1Cc2sc(Cl)cc2C(c2ccc(Cl)cc2)C1.Cl (configuration not stated) | 2.2 | 5.4 | 1.6
CCCCN1Cc2sccc2C(c2ccc(Cl)cc2)C1.Cl (configuration not stated) | > 40 | > 10 | > 10
CN1Cc2sc(C(C)(C)C)cc2C(c2ccc(Br)cc2)C1.Cl (configuration not stated) | 7 | 5.7 | 1.74
Cc1cc2c(s1)CN(C)CC2c1c(Cl)cccc1Cl.Cl (configuration not stated) | > 40 | > 10 | > 10

SMILES | ED50 [1] [mg/kg] | IC50 [2] [µM] | IC50 [3] [µM]
Cc1ccc(C2CN(C)Cc3sc(CO)cc32)cc1.Cl (configuration not stated) | 0.7 | 1.2 | 0.05
CCCc1cc2c(s1)CN(C)CC2c1ccc(Br)cc1.Cl (configuration not stated) | 40 | 0.86 | 0.99
Cc1ccc(C2CN(C)Cc3sc(Cl)cc32)cc1.Cl (configuration not stated) | 5.9 | > 10 | 0.9
Cc1ccc(C2CN(C)Cc3sc(Br)cc32)cc1.Cl (configuration not stated) | 7.4 | 9 | 0.64
Cc1cc2c(s1)CN(C)CC2c1ccc(O)cc1.Cl (configuration not stated) | 10 | 0.46 | 0.25
Cc1cc2c(s1)CNCC2c1ccc(Br)cc1.Cl (configuration not stated) | > 40 | 1.8 | 0.76
Cc1cc2c(s1)CN(C)CC2c1ccc(Br)cc1.Cl (configuration not stated) | 2.6 | 0.54 | 0.5
CN1Cc2sc(Br)cc2C(c2ccccc2)C1.Cl (configuration not stated) | 6 | > 10 | 2.3
Cc1cc2c(s1)CN(C)CC2c1ccccc1.Cl (configuration not stated) | 8.4 | 8 | 0.56
Cc1cc2c(s1)CN(C)CC2c1ccc(C(F)(F)F)cc1.Cl (configuration not stated) | > 40 | 2.05 | 7.8
CCc1cc2c(s1)CN(CC)CC2c1ccc(C)cc1.Cl (configuration not stated) | > 40 | 1.8 | 0.27
CCCc1cc2c(s1)CN(C)CC2c1ccc(F)cc1.Cl (configuration not stated) | 13 | 0.78 | 1.1
CC(=O)Nc1cc2c(s1)CN(C)CC2c1ccc(Cl)cc1.Cl (configuration not stated) | 35 | 0.6 | 0.57
Cc1cc2c(s1)CN(C)CC2c1ccc(Cl)cc1.Cl (configuration not stated) | > 40 | 3.55 | 0.19
Cl.Clc1cc2c(s1)CNCC2c1ccc(Br)cc1 (configuration not stated) | > 40 | > 10 | 3.6
CN1Cc2sc(Cl)cc2C(c2ccccc2)C1.Cl (configuration not stated) | > 40 | > 10 | 1.4
CCC1(c2ccc(Br)cc2)CN(C)Cc2sc(C)cc21 (configuration not stated) | > 40 | > 10 | > 10
CN(C)CCCN1c2ccccc2CCc2ccccc21 [IMIPRAMINE] | 2.3 | 0.23 | 5
CN1Cc2c(N)cccc2C(c2ccccc2)C1 (configuration not stated) [NOMIFENSINE] | 1.7 |  | 
